Activity calls are given as the source filed them. The rule behind the calls is not given here.
Legend:
[1] = Antiproliferative activity against mouse BMOL-NT cells assessed as cell growth by measuring doubling time at 10 uM measured every 4 hrs for 3 days by IncuCyte zoom live cell analysis (reference value: 18 to 19 hrs); assay type: cell-based; conditions: 72 h, time 3 day
[2] = Antiproliferative activity against mouse BMOL-T cells assessed as change in doubling time at 10 uM measured every 4 hrs for 3 days by IncuCyte zoom live cell analysis relative to control; assay type: functional; conditions: time 3 day
[3] = Antiproliferative activity against mouse BMOL-T cells assessed as cell growth by measuring doubling time at 10 uM measured every 4 hrs for 3 days by IncuCyte zoom live cell analysis (reference value: 14.3 to 15 hrs); assay type: functional; conditions: time 3 day
[4] = Antiproliferative activity against mouse BMOL-NT cells assessed as cell growth inhibition at 10 uM measured every 4 hrs for 3 days by IncuCyte zoom live cell analysis relative to control; assay type: cell-based; conditions: time 3 day; for Activity: bmol-nt, 72 h, 10 µM
BMOL-T [5] = assay: (§1) Antiproliferative activity against mouse BMOL-T cells assessed as cell growth inhibition at 10 uM measured every 4 hrs for 3 days by IncuCyte zoom live cell analysis relative to control; assay type: functional; conditions: time 3.0 day
Transcription factor p65 [6] = biological target: T1, Transcription factor p65 (Mus musculus, UniProt Q04207); assay: Inhibition of NFkB p65 phosphorylation in mouse BMOL-NT cells assessed as change in phosphorylated p65 level at 10 uM incubated for 6 hrs by immunofluorescent assay relative to control; assay type: cell-based; parameters: scale not given: the % may be the effect or the level left
Method in brief: (§2)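 BMOL cells in supplemented Williams' E medium were treated 6 h with compound or 0.1% DMSO vehicle. Fixed in 4% PFA, permeabilised with 0.1% Triton X-100, blocked, then incubated 18 h with anti-phospho-p65, -Akt or -STAT3, then secondary antibody 1 h and Hoechst. High-content imaging of per-cell intensity and nuclear:whole-cell ratio. Mean of two experiments, SD.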

[7] = biological target: Transcription factor p65 (Mus musculus) (UniProt Q04207); assay: Inhibition of NFkB p65 phosphorylation in mouse BMOL-T cells assessed as change in phosphorylated p65 level at 10 uM incubated for 6 hrs by immunofluorescent assay relative to control; assay type: cell-based; parameters: scale not given: the % may be the effect or the level left; method in brief: as §2
[8] = biological target: Transcription factor p65 (Mus musculus) (UniProt Q04207); assay: Inhibition of NFkB p65 nuclear translocation in mouse BMOL-T cells assessed as change in nuclear p65 level at 10 uM incubated for 6 hrs by immunofluorescent assay relative to control; assay type: subcellular; parameters: scale not given: the % may be the effect or the level left; conditions: Nucleus; method in brief: as §2
BMOL-T [9] = assay: Effect on STAT3 expression in mouse BMOL-T cells at 10 uM by AlphaLISA assay; assay type: functional, cell-based
Method in brief: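 AlphaLISA in BMOL-T cells treated at 10 µM with 0.1% DMSO vehicle as control. Read as normalised fluorescence for total STAT3, or as the ratio of total STAT3 to p-STAT3. n ≥ 3, SEM. Significance by ANOVA with Dunnett's test.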

[10] = Inhibition of Akt phosphorylation in mouse BMOL-NT cells assessed as change in nuclear phosphorylated Akt level at 10 uM incubated for 6 hrs by immunofluorescent assay relative to control; assay type: subcellular, Nucleus; parameters: scale not given: the % may be the effect or the level left; method in brief: as §2
Transcription factor p65 [11] = biological target: T1, Transcription factor p65; assay: Inhibition of NFkB p65 nuclear translocation in mouse BMOL-NT cells assessed as change in nuclear p65 level at 10 uM incubated for 6 hrs by immunofluorescent assay relative to control; assay type: subcellular, Nucleus; parameters: scale not given: the % may be the effect or the level left; method in brief: as §2
[12] = Inhibition of Akt phosphorylation in mouse BMOL-NT cells assessed as change in phosphorylated Akt level at 10 uM incubated for 6 hrs by immunofluorescent assay relative to control; assay type: cell-based; parameters: scale not given: the % may be the effect or the level left; method in brief: as §2
[13] = biological target: Signal transducer and activator of transcription 3 (Mus musculus) (UniProt P42227); assay: Inhibition of STAT3 phosphorylation in mouse BMOL-T cells assessed as change in phosphorylated STAT3 level at 10 uM incubated for 6 hrs by immunofluorescence assay relative to control; assay type: cell-based; parameters: scale not given: the % may be the effect or the level left; method in brief: as §2
[14] = Antimigratory activity against mouse BMOL-T cells assessed as inhibition of cell migration at 10 uM incubated for 16 hrs by scratch wound healing assay relative to control; assay type: functional
Method in brief: (§3)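 Wound healing in BMOL-T cells plated at 20,000/well in supplemented Williams' E medium and grown 24 h. Wounds made with a Woundmaker, then medium replaced with fresh medium holding compound or 0.1% DMSO vehicle. Live-cell imaging every 2 h over 24 h, read as average wound width (µm). n = 3, SEM.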

[15] = biological target: T2, Signal transducer and activator of transcription 3 (Mus musculus, UniProt P42227); assay: Inhibition of STAT3 phosphorylation in mouse BMOL-NT cells assessed as change in phosphorylated STAT3 level at 10 uM incubated for 6 hrs by immunofluorescence assay relative to control; assay type: cell-based; parameters: scale not given: the % may be the effect or the level left; method in brief: as §2
BMOL-T [16] = assay: Inhibition of Akt phosphorylation in mouse BMOL-T cells assessed as change in nuclear phosphorylated Akt level at 10 uM incubated for 6 hrs by immunofluorescent assay relative to control; assay type: subcellular; parameters: scale not given: the % may be the effect or the level left; conditions: Nucleus; method in brief: as §2
[17] = biological target: Signal transducer and activator of transcription 3 (Mus musculus) (UniProt P42227); assay: Inhibition of STAT3 phosphorylation in mouse BMOL-T cells assessed as change in nuclear phosphorylated STAT3 level at 10 uM incubated for 6 hrs by immunofluorescence assay relative to control; assay type: subcellular; parameters: scale not given: the % may be the effect or the level left; conditions: Nucleus; method in brief: as §2
[18] = biological target: T2, Signal transducer and activator of transcription 3; assay: Inhibition of STAT3 phosphorylation in mouse BMOL-NT cells assessed as change in nuclear phosphorylated STAT3 level at 10 uM incubated for 6 hrs by immunofluorescence assay relative to control; assay type: subcellular, Nucleus; parameters: scale not given: the % may be the effect or the level left; method in brief: as §2
BMOL-T [19] = assay: Inhibition of Akt phosphorylation in mouse BMOL-T cells assessed as change in phosphorylated Akt level at 10 uM incubated for 6 hrs by immunofluorescent assay relative to control; assay type: cell-based; parameters: scale not given: the % may be the effect or the level left; method in brief: as §2
[20] = Antiproliferative activity against mouse BMOL-NT cells assessed as change in doubling time at 10 uM measured every 4 hrs for 3 days by IncuCyte zoom live cell analysis relative to control; assay type: cell-based; conditions: 72 h, time 3 day
[21] = Antiproliferative activity against mouse BMOL-NT cells assessed as cell growth inhibition at >10 uM measured every 4 hrs for 3 days by IncuCyte zoom live cell analysis; assay type: cell-based; conditions: 72 h, time 3 day
[22] = Selectivity for antiproliferative activity against mouse BMOL-T cells over mouse BMOL-NT cells at 10 uM measured every 4 hrs for 3 days by IncuCyte zoom live cell analysis; conditions: time 3 day
[23] = Selectivity for antiproliferative activity against mouse BMOL-T cells over mouse BMOL-NT cells at 26 uM measured every 4 hrs for 3 days by IncuCyte zoom live cell analysis; conditions: time 3 day
[24] = as §1; assay type: functional; conditions: 72 h, time 3 day
BMOL-T [25] = assay: (§4) Antiproliferative activity against mouse BMOL-T cells assessed as minimum concentration required for cell growth inhibition measured every 4 hrs for 3 days by IncuCyte zoom live cell analysis; assay type: functional; conditions: time 3.0 day
Method in brief: (§5)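 Dose series for BMOL-T proliferation: cells plated at 1000/well, compound added from 2× solutions (final 0.1% DMSO), imaged every 4 h for 3 days. Doubling time from the log-phase linear part of a log confluence vs time curve, expressed as % change over vehicle. n = 3, SEM.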

[26] = as §4; assay type: functional; conditions: time 3 day; method in brief: as §5
BMOL-T [27] = assay: Antimigratory activity against mouse BMOL-T cells assessed as inhibition of cell migration at 10 uM incubated for 24 hrs by scratch wound healing assay; assay type: functional, cell-based; method in brief: as §3

T2 sequence (P42227 whole entry): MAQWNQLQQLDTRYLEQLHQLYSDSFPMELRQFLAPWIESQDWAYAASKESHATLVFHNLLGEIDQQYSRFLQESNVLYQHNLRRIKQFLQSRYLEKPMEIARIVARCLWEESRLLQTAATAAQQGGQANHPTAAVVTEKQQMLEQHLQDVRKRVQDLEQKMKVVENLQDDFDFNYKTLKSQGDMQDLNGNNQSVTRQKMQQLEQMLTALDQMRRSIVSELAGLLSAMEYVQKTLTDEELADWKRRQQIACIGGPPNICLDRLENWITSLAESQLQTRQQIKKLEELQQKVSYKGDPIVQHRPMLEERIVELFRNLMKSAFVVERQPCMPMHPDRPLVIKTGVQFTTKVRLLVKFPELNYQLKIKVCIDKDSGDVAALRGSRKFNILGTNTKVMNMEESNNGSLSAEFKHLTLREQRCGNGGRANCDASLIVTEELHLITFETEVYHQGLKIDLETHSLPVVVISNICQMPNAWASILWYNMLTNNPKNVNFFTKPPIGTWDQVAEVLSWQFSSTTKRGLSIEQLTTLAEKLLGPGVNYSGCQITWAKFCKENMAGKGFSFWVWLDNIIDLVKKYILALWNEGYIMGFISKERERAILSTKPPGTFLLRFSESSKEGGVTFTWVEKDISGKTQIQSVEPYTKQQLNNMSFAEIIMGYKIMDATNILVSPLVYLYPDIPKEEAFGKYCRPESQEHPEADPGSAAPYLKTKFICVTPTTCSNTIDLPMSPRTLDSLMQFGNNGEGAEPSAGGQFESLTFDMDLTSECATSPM
Signal transducer and activator of transcription 3 (Mus musculus), sequence (P42227 whole entry): as above
T1 sequence (Q04207 whole entry): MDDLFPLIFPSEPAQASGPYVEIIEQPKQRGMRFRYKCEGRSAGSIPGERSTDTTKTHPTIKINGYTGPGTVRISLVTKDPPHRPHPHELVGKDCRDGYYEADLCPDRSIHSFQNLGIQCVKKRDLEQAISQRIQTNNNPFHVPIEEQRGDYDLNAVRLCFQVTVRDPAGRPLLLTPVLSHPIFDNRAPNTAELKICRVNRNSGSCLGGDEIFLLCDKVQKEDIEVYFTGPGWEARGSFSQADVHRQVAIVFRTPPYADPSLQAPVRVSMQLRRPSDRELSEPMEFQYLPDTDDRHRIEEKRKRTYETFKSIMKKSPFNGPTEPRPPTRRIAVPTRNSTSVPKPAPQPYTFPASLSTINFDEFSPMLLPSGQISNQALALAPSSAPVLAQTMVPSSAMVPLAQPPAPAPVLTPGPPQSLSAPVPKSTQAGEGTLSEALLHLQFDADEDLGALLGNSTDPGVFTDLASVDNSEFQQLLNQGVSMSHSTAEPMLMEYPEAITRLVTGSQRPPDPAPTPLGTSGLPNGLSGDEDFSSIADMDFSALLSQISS
Transcription factor p65 (Mus musculus), sequence (Q04207 whole entry): as above

O=C1CCC(N2C(=O)c3cccc(Nc4ccccc4)c3C2=O)C(=O)N1 (stereo not drawn)
Time [1]: 17.4 h | Activity [2]: 7% | Time [3]: 14.3 h

O=C1CCC(N2C(=O)c3cccc(Sc4ccc5ccccc5n4)c3C2=O)C(=O)N1 (stereo not drawn)
Activity [4]: Non-Toxic

O=C1CCC(N2C(=O)c3cccc(Sc4ccc(C(F)(F)F)cc4)c3C2=O)C(=O)N1 (stereo not drawn)
Activity (BMOL-T [5]): inactive

Nc1cccc2c1CN(C1CCC(=O)NC1=O)C2=O (stereo not drawn) [LENALIDOMIDE]
Activity (Transcription factor p65 [6]): 13% | Activity [7]: -5% | Time [1]: 18 h | Activity [8]: 7% | Activity (BMOL-T [9]): inactive | Activity [10]: -6% | Activity (Transcription factor p65 [11]): -9% | Activity [12]: 0% | Activity [13]: -4% | inhibition at 10 µM [14]: 20% | Activity [15]: 2% | Activity (BMOL-T [16]): -16% | Time [3]: 15 h | Activity [17]: 3% | Activity [18]: -3% | Activity (BMOL-T [19]): -9%

CC(C)c1ccc(Sc2cccc3c2C(=O)N(C2CCC(=O)NC2=O)C3=O)cc1 (stereo not drawn)
Time [1]: 17.2 h | Activity [2]: 19% | Time [3]: 16.2 h | Activity [20]: 3%

CC(C)Oc1ccc(Nc2cccc3c2C(=O)N(C2CCC(=O)NC2=O)C3=O)cc1 (stereo not drawn)
Activity (BMOL-T [5]): Active

CCCc1ccc(Nc2cccc3c2C(=O)N(C2CCC(=O)NC2=O)C3=O)cc1 (stereo not drawn)
Activity (BMOL-T [5]): Active

Nc1cccc2c1C(=O)N(C1CCC(=O)NC1=O)C2=O (stereo not drawn) [POMALIDOMIDE]
Time [1]: 18 h | Time [3]: 15 h

CC(C)c1ccc(Cc2cccc3c2C(=O)N(C2CCC(=O)NC2=O)C3=O)cc1 (stereo not drawn)
Time [1]: 17.5 h | Activity [2]: 17% | Time [3]: 17 h

O=C1CCC(N2C(=O)c3cccc(Sc4ccc(C(F)(F)F)cn4)c3C2=O)C(=O)N1 (stereo not drawn)
Activity (BMOL-T [5]): inactive

CC(C)(C)c1ccc(Nc2cccc3c2C(=O)N(C2CCC(=O)NC2=O)C3=O)cc1 (stereo not drawn)
Activity [21]: Toxic | Activity (Transcription factor p65 [6]): -1% | Activity [7]: -7% | Activity [8]: -9% | Activity (BMOL-T [9]): inactive | Selectivity ratio [22]: 23 | Activity [10]: -10% | Activity (Transcription factor p65 [11]): -11% | Selectivity ratio [23]: 3 | Activity [12]: 4% | Activity [13]: -7% | inhibition at 10 µM [24]: 31% | inhibition at 10 µM [14]: 94% | Activity [15]: -4% | Activity (BMOL-T [25]): Dose-Dependent Effect | MAC [26]: 4 µM | Activity (BMOL-T [27]): Active | Activity (BMOL-T [16]): 4% | Activity [17]: -10% | Activity [18]: -13% | Activity (BMOL-T [19]): 4%

Cc1ccccc1Nc1cccc2c1C(=O)N(C1CCC(=O)NC1=O)C2=O (stereo not drawn)
Activity (BMOL-T [5]): inactive

CC(C)c1ccc(Oc2cccc3c2C(=O)N(C2CCC(=O)NC2=O)C3=O)cc1 (stereo not drawn)
Time [1]: 17.5 h | Activity [2]: 5% | Time [3]: 15.4 h

COc1ccc(Nc2cccc3c2C(=O)N(C2CCC(=O)NC2=O)C3=O)cc1 (stereo not drawn)
Activity (BMOL-T [5]): Active

O=C1CCC(N2C(=O)c3cccc(Nc4ccc5c(c4)CCCC5)c3C2=O)C(=O)N1 (stereo not drawn)
Activity (BMOL-T [5]): Active | inhibition at 72 h, 10 µM ([4]; BMOL-NT cells): ≤ 10%

Cc1ccc(Nc2cccc3c2C(=O)N(C2CCC(=O)NC2=O)C3=O)cc1 (stereo not drawn)
Activity (BMOL-T [5]): inactive

COc1ccc(Sc2cccc3c2C(=O)N(C2CCC(=O)NC2=O)C3=O)cc1 (stereo not drawn)
Activity [4]: Toxic

From ChEMBL document CHEMBL4814031, “In pursuit of a selective hepatocellular carcinoma therapeutic agent: Novel thalidomide derivatives with antiproliferative, antimigratory and STAT3 inhibitory properties” (Eur J Med Chem, 2021)
